Laboratory results taken from ChEMBL document CHEMBL2169854, “New insight into the central benzodiazepine receptor-ligand interactions: design, synthesis, biological evaluation, and molecular modeling of 3-substituted 6-phenyl-4H-imidazo[1,5-a][1,4]benzodiazepines and related compounds” (J Med Chem, 2011).
Calls of active or inactive are those of the source. The rule behind the calls is not given here.

Key:
Assay type in all cases: functional, organism-based
[1] = test system: Mus musculus; assay: […] activity in mouse assessed as effect on spontaneous motility measuring number of movements on plane board at 10 mg/kg, po after 5 mins by hole-board test relative to CMC-treated control; parameters: dose 10 mg/kg
Method in brief: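 Mice dosed orally in 1% CMC were placed singly on a 16-hole board for 5 min. Photocells counted plane movements (spontaneous motility) and hole explorations. Groups of 12–15 mice were compared with CMC controls.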

[2] = test system: Mus musculus; assay: Anxiolytic effect in mouse assessed as increase in time spent in light compartment at 1 mg/kg, po by light/dark box test; parameters: dose 1 mg/kg
Method in brief: (§1)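 Male mice were used. Compound was given orally as a suspension in 1% CMC; diazepam was given ip in saline; volume 10 mL/kg. Each mouse was placed in the lit side of a two-compartment light/dark box and observed for 5 min, scoring time in the light and transfers. Groups were compared by ANOVA with Fisher PLSD.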

[3] = test system: Mus musculus; assay: Myorelaxant activity in mouse assessed as motor coordination measuring number of falls at 10 mg/kg, po measured for 30 seconds after 45 mins of compound administration by rotarod test; parameters: dose 10 mg/kg
Method in brief: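 In mice, falls from the rotating rod were counted for 30 s after dosing. Compound was given orally in 1% CMC and diazepam ip in saline. Results were compared against saline/CMC controls by ANOVA.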

[4] = test system: Mus musculus; assay: Anxiolytic effect in mouse assessed as increase in time spent in light compartment at 10 mg/kg, po by light/dark box test; parameters: dose 10 mg/kg; method in brief: as §1

CCOC(=O)c1ncn2c1CN=C(c1ccc(F)cc1)c1cc(F)ccc1-2
Activity [1]: inactive | Activity [2]: Active | Activity [3]: inactive | Activity [4]: Active
